Results on 18 compounds are retold here after ChEMBL document CHEMBL4152236, “Substituted 1,5-naphthyridine derivatives as novel antileishmanial agents. Synthesis and biological evaluation” (Eur J Med Chem, 2018).

The source made the active and inactive calls. The rule behind the calls is not given here.

Data set [1] in a line: Inhibition of Leishmania donovani Top1B expressed in Top1B deficient Saccharomyces cerevisiae EKY3 assessed as decrease in relaxation of supercoiled pSK DNA preincubated for 15 mins followed by DNA addition and measured after 1 to 16 mins by agarose gel electrophoresis. Put shortly: (§1)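 Recombinant LTopIB or hTopIB from TopIB-deficient yeast EKY3 (galactose-induced), purified on phosphocellulose then phenyl-Sepharose. Enzyme (1 unit) preincubated with compound for 15 min at 37 °C. Then 0.5 μg supercoiled pSK DNA added in 10 mM Tris-HCl pH 7.5, 5 mM MgCl₂, 0.1 mM EDTA, 50 mM KCl, BSA. Incubated at 37 °C, stopped with 1% SDS. Agarose gel; relaxed and supercoiled bands quantified.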

Data set [2] concerns Leishmania infantum. As to the kind of experiment: Leishmanicidal activity against amastigote stage of iRFP expressing Leishmania infantum BCN150 infected in BALB/c mouse splenocytes assessed as decrease in parasite viability after 72 hrs. Type of data set: functional, organism-based. Conditions: BCN150, 72 h. Put shortly: (§2)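 Female BALB/c mice infected intravenously with metacyclic L. infantum-iRFP promastigotes. After 5 weeks, spleens collagenase-digested (2 mg/mL, 20 min, 37 °C); splenocytes plated in RPMI with 20% FCS. Compounds added at 10 to 0.07 μM for 72 h. Infrared emission read at 708 nm; IC50 is the 50% reduction versus DMSO control. SI = CC50 in uninfected splenocytes / amastigote IC50.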

The nature of data set [3]: Cytotoxicity against BALB/c mouse splenocytes assessed as decrease in […] viability after 72 hrs by Alamar blue assay. Type of data set: cell-based, Splenocyte. Put shortly: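 Uninfected BALB/c mouse splenocytes, obtained and cultured as for the explants (RPMI, 20% FCS), exposed to compounds at 100 to 0.8 μM for 72 h at 37 °C. Viability read by Alamar Blue. CC50 taken from dose-response curves. Mean ± sd of at least three experiments in triplicate.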
In general terms: The colour change of resazurin is a common sign of viable cells or microbes.

Data set [4] in a line: Selectivity index, ratio of CC50 for BALB/c mouse splenocytes to IC50 for amastigote stage of iRFP expressing Leishmania infantum BCN150 infected in BALB/c mouse splenocytes. In kind it is toxicity, cell-based. Conditions: read-out: Ratio CC50/IC50. In short, it runs like this: as §2
The next data set concerns the target T1, DNA topoisomerase 1 (Homo sapiens, UniProt P11387).
T1 sequence (P11387 whole entry): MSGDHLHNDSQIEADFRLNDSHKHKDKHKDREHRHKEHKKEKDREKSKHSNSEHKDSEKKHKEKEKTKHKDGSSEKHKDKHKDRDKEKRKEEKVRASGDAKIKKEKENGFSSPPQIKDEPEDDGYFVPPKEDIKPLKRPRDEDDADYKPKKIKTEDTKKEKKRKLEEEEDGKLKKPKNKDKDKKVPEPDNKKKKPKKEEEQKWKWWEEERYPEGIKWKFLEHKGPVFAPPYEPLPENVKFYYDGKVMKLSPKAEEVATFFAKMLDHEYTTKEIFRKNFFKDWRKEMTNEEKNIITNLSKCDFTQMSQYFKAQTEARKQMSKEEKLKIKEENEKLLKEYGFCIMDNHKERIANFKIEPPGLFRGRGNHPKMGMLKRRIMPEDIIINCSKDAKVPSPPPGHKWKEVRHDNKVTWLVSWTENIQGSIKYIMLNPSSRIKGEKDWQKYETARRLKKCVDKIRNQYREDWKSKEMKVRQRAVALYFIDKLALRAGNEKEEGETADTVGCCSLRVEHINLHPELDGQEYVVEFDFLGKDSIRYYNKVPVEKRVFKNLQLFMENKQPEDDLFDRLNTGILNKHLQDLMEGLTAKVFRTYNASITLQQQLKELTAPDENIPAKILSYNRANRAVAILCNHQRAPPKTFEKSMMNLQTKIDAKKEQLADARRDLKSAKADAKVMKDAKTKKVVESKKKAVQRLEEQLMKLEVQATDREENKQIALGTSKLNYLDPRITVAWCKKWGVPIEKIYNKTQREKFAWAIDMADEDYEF
As to the kind of experiment: Inhibition of human Top1B expressed in Top1B deficient Saccharomyces cerevisiae EKY3 assessed as decrease in relaxation of supercoiled pSK DNA preincubated for 15 mins followed by DNA addition and measured after 1 to 16 mins by agarose gel electrophoresis. Put shortly: as §1

Data set [5] deals with Leishmania infantum. Nature of the data set: Leishmanicidal activity against promastigote stage of iRFP expressing Leishmania infantum BCN150 assessed as decrease in parasite viability. In kind it is functional, organism-based. Put shortly:
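Promastigotes grown in M199 with 10% heat-inactivated FCS, seeded at 10^6 cells/mL. Compounds given as three-fold DMSO stock dilutions, final DMSO ≤0.1%. Viability read as infrared fluorescence (ex 684, em 708 nm). IC50 is the 50% emission reduction versus DMSO control, from nonlinear fits. Triplicate wells.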

Another data set concerns Leishmania donovani. Nature of the data set: Inhibition of Leishmania donovani Top1B expressed in Top1B deficient Saccharomyces cerevisiae EKY3 assessed as decrease in relaxation of supercoiled pSK DNA at 100 uM at 37 degC preincubated for 15 mins followed by DNA addition and measured after 1 to 16 mins by agarose gel electrophoresis. In short, it runs like this:
as §1

Usually IC50 stands for the midpoint of a concentration-inhibition curve. Usually CC50 stands for the concentration that lowers cell viability or growth by half. As to `FC(F)(F)c1ccc(-c2cc(-c3ccccc3)c3ncccc3n2)cc1`, the IC50 worked out at 69.5 µM in data set [1] (read-out: IC50), 0.47 µM in the data set on Leishmania infantum [2], 72.7 µM on DNA topoisomerase 1 (read-out: IC50) and 37.3 µM in the data set on Leishmania infantum [5]. Also, the CC50 at 72 h in data set [3] was found to be 65.7 µM. Moreover, the selectivity ratio in data set [4] worked out at 140.

As for `O=[N+]([O-])c1cccc(-c2cc(-c3ccc(-c4ccccc4)cc3)c3ncccc3n2)c1`, the half-maximal inhibitory concentration (IC50) was 78.7 µM in data set [1] (read-out: IC50), 0.29 µM with Leishmania infantum [2], 67.5 µM at DNA topoisomerase 1 (read-out: IC50) and 15.1 µM in the data set with Leishmania infantum [5]. Further, the CC50 at 72 h in data set [3] stood at 30.1 µM. The selectivity ratio in data set [4] was determined as 104.

As to `O=[N+]([O-])c1cccc(-c2cc(-c3ccccc3)c3ncccc3n2)c1`, the IC50 in the data set with Leishmania infantum [2] was 1.02 µM; at DNA topoisomerase 1 it was “Not Active”; with Leishmania infantum [5], 79.2 µM. In addition, the half-maximal cytotoxic concentration (CC50) at 72 h in data set [3] came to 146 µM. In addition, in data set [4], the selectivity ratio came to 143.

With `C[C@@H]1[C@H](O)[C@@H](C)/C=C/C=C/C=C/C=C/C=C/C=C/C=C/[C@H](O[C@@H]2O[C@H](C)[C@@H](O)[C@H](N)[C@@H]2O)C[C@@H]2O[C@](O)(C[C@@H](O)C[C@@H](O)[C@H](O)CC[C@@H](O)C[C@@H](O)CC(=O)O[C@H]1C)C[C@H](O)[C@H]2C(=O)O` [AMPHOTERICIN B], in data set [3], the CC50 at 72 h is > 20 µM. The selectivity ratio in data set [4] is > 62.5.

As for `Cc1c(-c2ccc(C(F)(F)F)cc2)nc2cccnc2c1-c1ccccc1`, the IC50 in data set [1] (read-out: IC50) was 75.7 µM; in the data set with Leishmania infantum [2], 2.37 µM; at DNA topoisomerase 1 (read-out: IC50), 70.6 µM; in the data set on Leishmania infantum [5] it was > 100 µM. Besides, in data set [3], the CC50 at 72 h stood at 126 µM. Further, the selectivity ratio in data set [4] is 53.2.

For the compound `Fc1ccc(-c2cc(-c3ccccc3)c3ncccc3n2)cc1`, the 50% inhibitory concentration (IC50) was 81.9 µM in data set [1] (read-out: IC50), 7.41 µM in the data set on Leishmania infantum [2], 72.8 µM at DNA topoisomerase 1 (read-out: IC50) and > 100 µM in the data set on Leishmania infantum [5]. Besides, the CC50 at 72 h in data set [3] turned out to be 124 µM. Also, in data set [4], the selectivity ratio is 16.7.

For `COc1ccc(-c2cc(-c3ccc(C(F)(F)F)cc3)nc3cccnc23)cc1`, the IC50 in the data set on Leishmania infantum [2] was 2.26 µM; on DNA topoisomerase 1 it was “Not Active”; in the data set with Leishmania infantum [5], > 100 µM. In addition, the CC50 at 72 h in data set [3] amounted to 152 µM. Besides, in data set [4], the selectivity ratio amounted to 67.1.

For `COc1ccc(-c2cc(-c3ccc([N+](=O)[O-])cc3)nc3cccnc23)cc1`, the IC50 entry was “Not Active” in data set [1], 0.58 µM in the data set on Leishmania infantum [2], “Not Active” on DNA topoisomerase 1 and 20.7 µM in the data set on Leishmania infantum [5]. In addition, in data set [3], the CC50 at 72 h stood at 109 µM. The selectivity ratio in data set [4] was 187.

In the case of `FC(F)(F)c1ccc(-c2cc(-c3ccsc3)c3ncccc3n2)cc1`, the half-inhibitory concentration (IC50) in data set [1] (read-out: IC50) is 62.8 µM; with Leishmania infantum [2] it was 3.67 µM; at DNA topoisomerase 1 (read-out: IC50), 82.1 µM; in the data set on Leishmania infantum [5], > 100 µM. The CC50 at 72 h in data set [3] came out at 181 µM. In addition, in data set [4], the selectivity ratio was 49.4.

For the compound `CC[C@@]1(O)C(=O)OCc2c1cc1n(c2=O)Cc2cc3ccccc3nc2-1` [CAMPTOTHECIN], the IC50 in data set [1] (read-out: IC50) is 75.7 µM.

With `COc1ccc(-c2cc(-c3ccc(F)cc3)nc3cccnc23)cc1`, the IC50 result in data set [1] is “Not Active”; with Leishmania infantum [2], 0.76 µM; at DNA topoisomerase 1 it was “Not Active”; in the data set with Leishmania infantum [5], 97.2 µM. The CC50 at 72 h in data set [3] turned out to be 24.2 µM. For the same compound, the selectivity ratio in data set [4] was found to be 31.8.

Take `c1ccc(-c2cc(-c3ccccc3)c3ncccc3n2)cc1`: the inhibition entry in the data set on Leishmania donovani was “Active”. Further, the results for the IC50 with Leishmania infantum [2], at DNA topoisomerase 1 (read-out: IC50) and in the data set on Leishmania infantum [5] were 8.42 µM, 11.2 µM and 27.2 µM, respectively. For the same compound, in data set [3], the CC50 at 72 h was 54.8 µM. Moreover, the selectivity ratio in data set [4] is 6.5.

`Fc1ccc(-c2cc(-c3ccc(-c4ccccc4)cc3)c3ncccc3n2)cc1`: the 50% inhibitory concentration (IC50) in data set [1] (read-out: IC50) is 58.1 µM; with Leishmania infantum [2], 5.04 µM; on DNA topoisomerase 1 (read-out: IC50), 83.3 µM; in the data set on Leishmania infantum [5], 45.2 µM. Moreover, the half-maximal cytotoxic concentration (CC50) at 72 h in data set [3] was 153 µM. Also, the selectivity ratio in data set [4] was determined as 30.2.

Consider `Fc1ccc(-c2cc(-c3ccccc3)c3ncccc3n2)cc1F`, for which the IC50 in data set [1] (read-out: IC50) was 76.6 µM; in the data set on Leishmania infantum [2], 2.82 µM; on DNA topoisomerase 1 (read-out: IC50), 73.1 µM; in the data set with Leishmania infantum [5], > 100 µM. Also, in data set [3], the CC50 at 72 h came out at 21.7 µM. Moreover, the selectivity ratio in data set [4] worked out at 7.7.

Regarding `FC(F)(F)c1ccc(-c2cc(-c3ccc(C(F)(F)F)cc3)c3ncccc3n2)cc1`, the half-maximal inhibitory concentration (IC50) with Leishmania infantum [2] is 9.47 µM; at DNA topoisomerase 1 (read-out: IC50), 50.9 µM; in the data set on Leishmania infantum [5], > 100 µM. In addition, the cytotoxic concentration (CC50) at 72 h in data set [3] came to 178 µM. Further, the selectivity ratio in data set [4] came out at 18.8.

On to `COc1cccc(-c2cc(-c3ccccc3)c3ncccc3n2)c1`, for which the IC50 is 0.58 µM with Leishmania infantum [2], 82 µM at DNA topoisomerase 1 (read-out: IC50) and > 100 µM in the data set with Leishmania infantum [5]. The CC50 at 72 h in data set [3] is 157 µM. Also, the selectivity ratio in data set [4] came to 272.

As for `COc1ccc(-c2cc(-c3cccc([N+](=O)[O-])c3)nc3cccnc23)cc1`, the IC50 entry in data set [1] was “Not Active”; in the data set with Leishmania infantum [2] it was 3.79 µM; on DNA topoisomerase 1 it was “Not Active”; in the data set with Leishmania infantum [5], 45.2 µM. In addition, in data set [3], the CC50 at 72 h was 133 µM. Moreover, in data set [4], the selectivity ratio was 35.1.

For `Fc1ccc(-c2cc(-c3ccsc3)c3ncccc3n2)cc1`, the IC50 worked out at 49.3 µM in data set [1] (read-out: IC50), 7.93 µM with Leishmania infantum [2], 43.8 µM at DNA topoisomerase 1 (read-out: IC50) and 67 µM in the data set with Leishmania infantum [5]. Also, the CC50 at 72 h in data set [3] is 32.5 µM. In addition, the selectivity ratio in data set [4] amounted to 4.1.
